Measured values from article PMC3149845 (The Journal of neuroscience : the official journal of the …, 2011).
Entries after “also recorded” stand apart in the source; their conditions may differ. Peptide text beside a SMILES is read from it.

Experiments:
smTas1R2:T40S+smTas1R3 = smTas1R2:T40S+smTas1R3 (Saimiri sciureus, UniProt A3QP08, T40S); test: Ca2+ mobilization, mutated squirrel monkey receptor; assay type: cell-based, squirrel monkey (Saimiri sciureus); details: aspartame 10mM, neotame 1mM, sucralose 2 mM; compared with smTas1R2/smTas1R3
[1] = target: T1, hTas1R2:S40T/I67S/D142E+hTas1R3 (Homo sapiens, UniProt Q8TE23, D142E/I67S/S40T); test: Ca2+ mobilization, mutated human receptor; assay type: cell-based; details: for calcium response to sweetener: aspartame 10mM, neotame 1mM, sucralose 2 mM, compared with hTas1R2/hTas1R3; for response in dose-response experiment: versus hTas1R2+hTas1R3
T1 sequence (Q8TE23 20-839 S40T/I67S/D142E): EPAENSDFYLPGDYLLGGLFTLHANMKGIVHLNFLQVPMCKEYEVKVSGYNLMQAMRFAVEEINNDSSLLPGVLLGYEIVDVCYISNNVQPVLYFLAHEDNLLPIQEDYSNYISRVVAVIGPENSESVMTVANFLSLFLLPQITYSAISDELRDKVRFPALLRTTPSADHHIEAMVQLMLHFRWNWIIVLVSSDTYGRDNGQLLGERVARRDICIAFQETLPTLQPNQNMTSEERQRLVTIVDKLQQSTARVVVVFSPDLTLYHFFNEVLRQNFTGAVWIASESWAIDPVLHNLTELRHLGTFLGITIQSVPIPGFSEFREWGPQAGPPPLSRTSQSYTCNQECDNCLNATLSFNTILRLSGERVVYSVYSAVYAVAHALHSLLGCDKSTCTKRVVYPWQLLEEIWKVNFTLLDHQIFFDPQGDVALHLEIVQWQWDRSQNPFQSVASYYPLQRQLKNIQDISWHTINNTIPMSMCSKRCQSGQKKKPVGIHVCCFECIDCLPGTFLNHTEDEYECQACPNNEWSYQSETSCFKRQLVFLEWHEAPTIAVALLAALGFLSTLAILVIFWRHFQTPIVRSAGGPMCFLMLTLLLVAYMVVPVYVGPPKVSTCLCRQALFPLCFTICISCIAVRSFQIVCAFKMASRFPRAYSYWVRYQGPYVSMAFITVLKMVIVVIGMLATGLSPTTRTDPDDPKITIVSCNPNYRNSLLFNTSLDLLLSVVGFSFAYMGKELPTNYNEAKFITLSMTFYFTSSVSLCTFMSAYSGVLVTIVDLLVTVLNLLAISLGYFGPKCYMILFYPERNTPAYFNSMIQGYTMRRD
T1 sequence (Q7RTX0 21-852 partner): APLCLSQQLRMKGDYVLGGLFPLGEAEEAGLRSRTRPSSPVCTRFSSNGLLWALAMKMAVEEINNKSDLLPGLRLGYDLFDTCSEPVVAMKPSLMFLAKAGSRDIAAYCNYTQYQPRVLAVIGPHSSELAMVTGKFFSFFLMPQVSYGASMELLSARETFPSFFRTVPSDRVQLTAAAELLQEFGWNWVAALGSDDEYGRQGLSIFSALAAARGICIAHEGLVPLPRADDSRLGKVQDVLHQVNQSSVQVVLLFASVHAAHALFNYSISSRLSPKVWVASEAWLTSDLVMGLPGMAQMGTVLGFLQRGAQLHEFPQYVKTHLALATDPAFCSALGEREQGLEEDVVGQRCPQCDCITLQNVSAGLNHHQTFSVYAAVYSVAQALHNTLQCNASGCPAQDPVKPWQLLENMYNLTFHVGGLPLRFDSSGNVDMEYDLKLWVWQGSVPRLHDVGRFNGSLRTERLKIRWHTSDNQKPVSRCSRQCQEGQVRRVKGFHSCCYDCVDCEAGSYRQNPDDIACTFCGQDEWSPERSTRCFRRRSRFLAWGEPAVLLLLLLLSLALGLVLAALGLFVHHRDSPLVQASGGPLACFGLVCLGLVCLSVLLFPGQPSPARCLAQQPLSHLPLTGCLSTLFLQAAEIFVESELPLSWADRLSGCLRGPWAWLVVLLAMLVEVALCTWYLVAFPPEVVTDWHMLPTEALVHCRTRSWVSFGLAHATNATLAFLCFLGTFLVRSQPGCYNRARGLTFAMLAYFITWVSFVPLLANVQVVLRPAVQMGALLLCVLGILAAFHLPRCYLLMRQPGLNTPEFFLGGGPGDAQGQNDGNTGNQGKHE

[2] = target: hTas1R2:S40T/V66L/I67S/D142E+hTas1R3 (Homo sapiens, UniProt Q8TE23, D142E/I67S/S40T/V66L); test: Ca2+ mobilization, mutated human receptor; assay type: cell-based; details: aspartame 10mM, neotame 1mM, sucralose 2 mM; compared with hTas1R2/hTas1R3
In short: (§1)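 HEK293E cells grown at 37°C in Opti-MEM with 5% FBS and seeded at 50,000/well. Cells co-lipofected with Tas1R plasmids and Gα16-gust44 (0.06 μg each per well); medium changed at 20 h, assayed 24 h later. Cells loaded 1 h with Fluo-4 AM in HEPES-buffered HBSS. Tastant added at 30 s; fluorescence (ex 488/em 525 nm) read every 2 s for 150 s more. ΔF/F normalised to human receptor maximal sucralose response; mean ± SEM, three independent experiments.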

smTas1R2/hTas1R3 = target: T2, smTas1R2/hTas1R3 (Saimiri sciureus, UniProt A3QP08); test: Ca2+ mobilization, mismatched receptor; assay type: cell-based, human/squirrel monkey; details: aspartame 10mM, neotame 1mM, sucralose 2 mM, D-tryptophan 5mM, sucrose 150mM
T2 sequence (A3QP08 20-834): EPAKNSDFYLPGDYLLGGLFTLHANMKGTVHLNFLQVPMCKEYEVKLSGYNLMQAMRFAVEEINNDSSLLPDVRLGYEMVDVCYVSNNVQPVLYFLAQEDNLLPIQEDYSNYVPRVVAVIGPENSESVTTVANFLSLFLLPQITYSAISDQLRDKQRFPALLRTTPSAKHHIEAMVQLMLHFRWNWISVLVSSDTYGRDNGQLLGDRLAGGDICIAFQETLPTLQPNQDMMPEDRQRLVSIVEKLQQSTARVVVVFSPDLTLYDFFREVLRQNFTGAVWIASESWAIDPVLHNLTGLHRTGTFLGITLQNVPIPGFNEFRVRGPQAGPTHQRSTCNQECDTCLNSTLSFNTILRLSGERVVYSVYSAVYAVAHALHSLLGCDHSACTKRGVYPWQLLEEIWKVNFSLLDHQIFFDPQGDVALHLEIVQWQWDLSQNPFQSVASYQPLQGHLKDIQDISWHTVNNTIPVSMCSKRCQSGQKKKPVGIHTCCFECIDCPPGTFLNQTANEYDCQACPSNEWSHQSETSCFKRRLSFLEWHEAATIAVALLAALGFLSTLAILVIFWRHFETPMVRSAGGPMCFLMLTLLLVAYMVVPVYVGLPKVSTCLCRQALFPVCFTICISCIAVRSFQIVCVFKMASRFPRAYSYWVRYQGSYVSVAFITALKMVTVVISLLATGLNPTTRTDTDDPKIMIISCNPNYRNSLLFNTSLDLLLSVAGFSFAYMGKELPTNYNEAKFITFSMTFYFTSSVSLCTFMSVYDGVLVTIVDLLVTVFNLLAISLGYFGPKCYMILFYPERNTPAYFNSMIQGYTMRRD
T2 sequence (Q7RTX0 21-852 partner): T1 sequence (Q7RTX0 21-852 partner)
In short: as §1

[3] = ΔF/F normalized to maximum response of hTas1R2/hTas1R3 to neotame

smTas1R2:T40S+smTas1R3, sequence (A3QP08 20-834 T40S): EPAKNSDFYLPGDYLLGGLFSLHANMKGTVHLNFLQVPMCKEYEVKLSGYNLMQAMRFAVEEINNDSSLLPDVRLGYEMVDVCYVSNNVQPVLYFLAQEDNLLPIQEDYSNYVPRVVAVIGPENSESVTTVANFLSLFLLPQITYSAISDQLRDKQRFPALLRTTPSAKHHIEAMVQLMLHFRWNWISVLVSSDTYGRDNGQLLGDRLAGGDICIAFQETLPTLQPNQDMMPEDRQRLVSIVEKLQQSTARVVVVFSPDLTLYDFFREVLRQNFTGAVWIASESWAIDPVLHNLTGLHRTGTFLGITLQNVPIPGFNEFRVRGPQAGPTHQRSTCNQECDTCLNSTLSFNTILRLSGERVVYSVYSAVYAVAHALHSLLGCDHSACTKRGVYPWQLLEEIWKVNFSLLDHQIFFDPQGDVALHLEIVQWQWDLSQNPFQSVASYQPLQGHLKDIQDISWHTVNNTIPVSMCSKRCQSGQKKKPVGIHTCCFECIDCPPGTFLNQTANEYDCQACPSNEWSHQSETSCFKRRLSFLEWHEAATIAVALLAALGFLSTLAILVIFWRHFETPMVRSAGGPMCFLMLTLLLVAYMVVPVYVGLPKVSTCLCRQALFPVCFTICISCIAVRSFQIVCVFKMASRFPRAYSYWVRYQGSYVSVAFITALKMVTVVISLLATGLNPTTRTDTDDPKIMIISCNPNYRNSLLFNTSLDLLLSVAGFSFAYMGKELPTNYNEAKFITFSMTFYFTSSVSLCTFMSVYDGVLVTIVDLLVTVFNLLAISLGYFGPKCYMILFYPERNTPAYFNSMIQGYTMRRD
hTas1R2:S40T/V66L/I67S/D142E+hTas1R3, sequence (Q8TE23 20-839 S40T/V66L/I67S/D142E, one chain of several): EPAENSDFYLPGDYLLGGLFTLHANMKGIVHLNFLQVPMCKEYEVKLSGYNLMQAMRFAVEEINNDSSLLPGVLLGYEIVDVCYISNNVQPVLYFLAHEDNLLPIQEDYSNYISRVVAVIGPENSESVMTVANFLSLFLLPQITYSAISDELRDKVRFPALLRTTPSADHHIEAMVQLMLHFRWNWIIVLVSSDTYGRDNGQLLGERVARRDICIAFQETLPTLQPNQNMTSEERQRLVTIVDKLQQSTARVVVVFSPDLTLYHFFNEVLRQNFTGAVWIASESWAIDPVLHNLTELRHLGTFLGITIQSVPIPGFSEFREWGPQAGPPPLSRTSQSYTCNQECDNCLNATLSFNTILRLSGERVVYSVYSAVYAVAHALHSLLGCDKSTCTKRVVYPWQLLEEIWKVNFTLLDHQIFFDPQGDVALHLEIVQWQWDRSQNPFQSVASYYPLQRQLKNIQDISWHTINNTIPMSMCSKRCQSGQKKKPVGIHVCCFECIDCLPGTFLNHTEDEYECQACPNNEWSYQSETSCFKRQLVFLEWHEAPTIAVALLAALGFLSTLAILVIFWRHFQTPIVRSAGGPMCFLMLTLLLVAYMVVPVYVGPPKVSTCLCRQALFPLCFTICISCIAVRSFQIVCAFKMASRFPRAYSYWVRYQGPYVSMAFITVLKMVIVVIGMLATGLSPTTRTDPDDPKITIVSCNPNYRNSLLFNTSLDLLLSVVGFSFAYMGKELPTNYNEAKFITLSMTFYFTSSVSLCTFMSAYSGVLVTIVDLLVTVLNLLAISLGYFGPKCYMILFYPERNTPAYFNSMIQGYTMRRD

COC(=O)[C@H](Cc1ccccc1)NC(=O)[C@@H](N)CC(=O)O [aspartame, L-α-aspartly-L-phenylalanine methyl ester] (H-Asp-Phe-OMe)
calcium response to sweetener (smTas1R2:T40S+smTas1R3): not able to recover
calcium response to sweetener [1]: greatly impaired responsiveness
response in dose-response experiment ([1]; dose-response): no responses
calcium response to sweetener [2]: greatly impaired

COC(=O)[C@H](Cc1ccccc1)NC(=O)[C@H](CC(=O)O)NCCC(C)(C)C [neotame]
calcium response to sweetener (smTas1R2:T40S+smTas1R3): not able to recover
EC50 ([1]; HEK293E cells with Gα16-gust44, dose-response, calcium mobilization): 12 mM
calcium response to sweetener [1]: greatly impaired responsiveness; also recorded: almost completely abolished
response in dose-response experiment ([1]; dose-response): weaker responses
Bottom (B) of sigmoid dose-response fit [1, 3]: −1.486
Top (T) of sigmoid dose-response fit [1, 3]: 39.87
calcium response to sweetener [2]: greatly impaired

OC[C@H]1O[C@H](O[C@]2(CCl)O[C@H](CCl)[C@@H](O)[C@@H]2O)[C@H](O)[C@@H](O)[C@H]1Cl [sucralose]
calcium response to sweetener (smTas1R2/hTas1R3): remained intact or reduced
